From ChEMBL document CHEMBL4257503, “N-Acetyl-3-aminopyrazoles block the non-canonical NF-kB cascade by selectively inhibiting NIK” (Medchemcomm, 2018)

Legend:
[1] = molecular target: T1, Inhibitor of nuclear factor kappa-B kinase subunit epsilon (Homo sapiens, UniProt Q14164); experiment: Inhibition of recombinant human full-length N-terminal GST-fused/His6-tagged IKKepsilon (M1 to V716 residues) expressed in Sf9 insect cells using ERLLDDRHDSGLDSMKDEE peptide as substrate measured after 60 mins by ADP-Glo kinase assay
T1 sequence (Q14164 whole entry): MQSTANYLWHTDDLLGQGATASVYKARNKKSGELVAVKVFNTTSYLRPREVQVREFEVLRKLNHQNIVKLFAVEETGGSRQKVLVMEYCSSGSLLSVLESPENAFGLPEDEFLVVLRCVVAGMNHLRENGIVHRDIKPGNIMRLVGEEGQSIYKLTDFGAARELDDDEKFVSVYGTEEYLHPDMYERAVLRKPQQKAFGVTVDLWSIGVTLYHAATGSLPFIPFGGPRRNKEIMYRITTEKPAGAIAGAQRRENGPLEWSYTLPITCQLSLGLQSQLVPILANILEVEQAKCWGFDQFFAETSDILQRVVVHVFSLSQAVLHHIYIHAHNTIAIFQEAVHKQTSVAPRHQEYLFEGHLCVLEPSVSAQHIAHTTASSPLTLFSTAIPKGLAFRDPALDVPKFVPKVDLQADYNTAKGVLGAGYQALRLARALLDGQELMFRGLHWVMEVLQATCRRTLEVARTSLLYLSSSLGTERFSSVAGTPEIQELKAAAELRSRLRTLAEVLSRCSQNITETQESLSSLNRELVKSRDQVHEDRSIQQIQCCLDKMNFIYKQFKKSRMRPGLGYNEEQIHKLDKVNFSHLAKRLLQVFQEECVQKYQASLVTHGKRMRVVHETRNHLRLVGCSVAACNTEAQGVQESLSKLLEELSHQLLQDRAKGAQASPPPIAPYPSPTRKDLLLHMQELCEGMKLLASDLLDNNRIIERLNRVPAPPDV

[2] = molecular target: Mitogen-activated protein kinase kinase kinase 14 (Homo sapiens, UniProt Q99558); experiment: Inhibition of recombinant human full-length N-terminal GST-fused/His6-tagged NIK (M1 to P947 residues) expressed in Sf9 insect cells using AKDVDQGSLCTSFVGTLQY peptide as substrate measured after 60 mins by ADP-Glo kinase assay
MDA-MB-231 = experiment: Inhibition of NFkappaB activation in human MDA-MB-231 cells at 100 uM after 6 hrs by dual luciferase reporter gene assay relative to control; type: cell-based
Method in brief: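 Cells were nucleofected with the pGL4.32 NF-κB-RE firefly luciferase and pGL4.74 TK-Renilla plasmids (3 µg, 10:1 ratio) and cultured for 24 h at 37 °C. Compound (10, 25, 50 or 100 µM) was then added for 6 h. Firefly luminescence was normalised to Renilla from the same sample and expressed as % of vehicle control. Means ± SD of three independent experiments.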

[3] = Cytotoxicity against human MDA-MB-231 cells assessed as cell viability at 100 uM after 6 hrs by CellTiter Glo luminescent assay relative to control; type: cell-based; details: read-out: Activity
Method in brief: (§1)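 Cells seeded at 5 x 10^3 per well and exposed for 6 h to the compound (10, 25, 50 or 100 µM) or to DMSO vehicle. Viability was read as intracellular ATP by CellTiter Glo luminescence.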

[4] = Cytotoxicity against human SKBR3 cells assessed as cell viability at 100 uM after 6 hrs by CellTiter Glo luminescent assay relative to control; type: cell-based, SK-BR-3; details: read-out: Activity; method in brief: as §1
[5] = molecular target: 5'-AMP-activated protein kinase catalytic subunit alpha-1 (Homo sapiens, UniProt Q13131); experiment: Inhibition of AMPK alpha1 (unknown origin) (1 to 550 residues)
[6] = molecular target: Tyrosine-protein kinase receptor UFO (Homo sapiens, UniProt P30530); experiment: Inhibition of AXL (unknown origin)
[7] = molecular target: Serine/threonine-protein kinase B-raf (Homo sapiens, UniProt P15056); experiment: Inhibition of wild-type B-RAF (unknown origin)
[8] = molecular target: Casein kinase I isoform alpha (Homo sapiens, UniProt P48729); experiment: Inhibition of CK1-alpha1 (unknown origin)
[9] = molecular target: Mitogen-activated protein kinase kinase kinase 8 (Homo sapiens, UniProt P41279); experiment: Inhibition of COT (unknown origin)
[10] = molecular target: Death-associated protein kinase 1 (Homo sapiens, UniProt P53355); experiment: Inhibition of DAPK1 (unknown origin)
[11] = molecular target: Dual specificity tyrosine-phosphorylation-regulated kinase 1A (Homo sapiens, UniProt Q13627); experiment: Inhibition of DYRK1A (unknown origin)
[12] = molecular target: Epidermal growth factor receptor (Homo sapiens, UniProt P00533); experiment: Inhibition of wild-type EGFR (unknown origin)
Ephrin type-A receptor 6 = Ephrin type-A receptor 6 (Homo sapiens, UniProt Q9UF33); experiment: Inhibition of EPHA6 (unknown origin)
[13] = molecular target: Glycogen synthase kinase-3 beta (Homo sapiens, UniProt P49841); experiment: Inhibition of GSK3-beta (unknown origin)
[14] = molecular target: Homeodomain-interacting protein kinase 1 (Homo sapiens, UniProt Q86Z02); experiment: Inhibition of HIPK1 (unknown origin)
Insulin receptor = Insulin receptor (Homo sapiens, UniProt P06213); experiment: Inhibition of INSR (unknown origin)
[15] = molecular target: Interleukin-1 receptor-associated kinase 4 (Homo sapiens, UniProt Q9NWZ3); experiment: Inhibition of untagged IRAK4 (unknown origin)
[16] = molecular target: Tyrosine-protein kinase JAK1 (Homo sapiens, UniProt P23458); experiment: Inhibition of JAK1 (unknown origin)
Tyrosine-protein kinase JAK1, sequence (P23458 whole entry): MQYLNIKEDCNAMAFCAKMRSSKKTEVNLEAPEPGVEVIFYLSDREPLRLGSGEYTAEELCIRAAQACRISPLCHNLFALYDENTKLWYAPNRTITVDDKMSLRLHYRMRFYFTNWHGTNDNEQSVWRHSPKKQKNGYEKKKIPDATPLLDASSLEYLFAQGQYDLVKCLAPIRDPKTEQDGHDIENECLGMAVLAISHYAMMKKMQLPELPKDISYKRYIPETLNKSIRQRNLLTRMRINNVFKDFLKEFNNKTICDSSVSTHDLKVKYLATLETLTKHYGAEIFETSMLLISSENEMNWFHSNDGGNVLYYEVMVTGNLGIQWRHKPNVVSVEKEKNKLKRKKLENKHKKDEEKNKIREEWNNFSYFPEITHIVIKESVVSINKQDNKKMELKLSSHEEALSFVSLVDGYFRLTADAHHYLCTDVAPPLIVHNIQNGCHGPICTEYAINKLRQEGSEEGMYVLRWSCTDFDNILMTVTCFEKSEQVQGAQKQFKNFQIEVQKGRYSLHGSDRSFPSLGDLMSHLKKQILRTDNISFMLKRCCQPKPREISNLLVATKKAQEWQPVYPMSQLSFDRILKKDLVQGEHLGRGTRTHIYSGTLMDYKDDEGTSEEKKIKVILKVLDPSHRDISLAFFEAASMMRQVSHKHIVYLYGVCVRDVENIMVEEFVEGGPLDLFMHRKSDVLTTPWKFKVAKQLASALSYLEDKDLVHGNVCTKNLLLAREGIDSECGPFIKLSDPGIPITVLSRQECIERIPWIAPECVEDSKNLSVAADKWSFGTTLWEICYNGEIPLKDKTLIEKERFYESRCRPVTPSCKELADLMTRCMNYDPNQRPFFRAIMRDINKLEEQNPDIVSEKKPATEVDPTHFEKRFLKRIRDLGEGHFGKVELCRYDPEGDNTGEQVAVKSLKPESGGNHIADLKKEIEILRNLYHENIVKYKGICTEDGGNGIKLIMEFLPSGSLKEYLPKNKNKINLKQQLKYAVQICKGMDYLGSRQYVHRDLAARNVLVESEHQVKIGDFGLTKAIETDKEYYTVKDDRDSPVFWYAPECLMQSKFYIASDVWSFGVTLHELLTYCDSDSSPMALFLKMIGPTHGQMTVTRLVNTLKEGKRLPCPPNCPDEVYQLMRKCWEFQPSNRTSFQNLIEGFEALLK

[17] = molecular target: Mitogen-activated protein kinase kinase kinase kinase 2 (Homo sapiens, UniProt Q12851); experiment: Inhibition of MAP4K2 (unknown origin)
Mitogen-activated protein kinase kinase kinase kinase 2, sequence (Q12851 whole entry): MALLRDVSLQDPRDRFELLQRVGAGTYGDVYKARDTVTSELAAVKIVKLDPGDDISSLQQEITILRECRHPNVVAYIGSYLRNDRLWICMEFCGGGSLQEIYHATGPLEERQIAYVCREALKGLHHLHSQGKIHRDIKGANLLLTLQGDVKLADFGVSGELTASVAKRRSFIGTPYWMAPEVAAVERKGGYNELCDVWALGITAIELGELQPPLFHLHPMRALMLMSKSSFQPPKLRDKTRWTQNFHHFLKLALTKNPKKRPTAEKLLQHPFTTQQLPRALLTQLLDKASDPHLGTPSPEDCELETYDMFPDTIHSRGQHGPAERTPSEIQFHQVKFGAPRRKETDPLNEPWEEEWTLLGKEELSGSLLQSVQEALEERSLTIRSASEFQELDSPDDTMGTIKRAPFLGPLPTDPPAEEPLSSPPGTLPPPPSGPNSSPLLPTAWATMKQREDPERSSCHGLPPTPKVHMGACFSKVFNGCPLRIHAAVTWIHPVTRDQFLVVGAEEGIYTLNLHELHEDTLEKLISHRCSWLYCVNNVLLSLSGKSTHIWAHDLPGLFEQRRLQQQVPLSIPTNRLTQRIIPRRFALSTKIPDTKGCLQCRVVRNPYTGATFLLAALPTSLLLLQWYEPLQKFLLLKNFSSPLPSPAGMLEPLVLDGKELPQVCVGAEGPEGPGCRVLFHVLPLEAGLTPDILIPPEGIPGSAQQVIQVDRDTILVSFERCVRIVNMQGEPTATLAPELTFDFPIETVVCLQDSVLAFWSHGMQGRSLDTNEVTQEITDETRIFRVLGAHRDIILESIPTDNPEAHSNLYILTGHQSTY

[18] = molecular target: Dual specificity mitogen-activated protein kinase kinase 1 (Homo sapiens, UniProt Q02750); experiment: Inhibition of wild-type MEK1 (unknown origin)
[19] = molecular target: Maternal embryonic leucine zipper kinase (Homo sapiens, UniProt Q14680); experiment: Inhibition of MELK (unknown origin)
[20] = molecular target: Hepatocyte growth factor receptor (Homo sapiens, UniProt P08581); experiment: Inhibition of wild-type MET (unknown origin)
Hepatocyte growth factor receptor, sequence (P08581 whole entry): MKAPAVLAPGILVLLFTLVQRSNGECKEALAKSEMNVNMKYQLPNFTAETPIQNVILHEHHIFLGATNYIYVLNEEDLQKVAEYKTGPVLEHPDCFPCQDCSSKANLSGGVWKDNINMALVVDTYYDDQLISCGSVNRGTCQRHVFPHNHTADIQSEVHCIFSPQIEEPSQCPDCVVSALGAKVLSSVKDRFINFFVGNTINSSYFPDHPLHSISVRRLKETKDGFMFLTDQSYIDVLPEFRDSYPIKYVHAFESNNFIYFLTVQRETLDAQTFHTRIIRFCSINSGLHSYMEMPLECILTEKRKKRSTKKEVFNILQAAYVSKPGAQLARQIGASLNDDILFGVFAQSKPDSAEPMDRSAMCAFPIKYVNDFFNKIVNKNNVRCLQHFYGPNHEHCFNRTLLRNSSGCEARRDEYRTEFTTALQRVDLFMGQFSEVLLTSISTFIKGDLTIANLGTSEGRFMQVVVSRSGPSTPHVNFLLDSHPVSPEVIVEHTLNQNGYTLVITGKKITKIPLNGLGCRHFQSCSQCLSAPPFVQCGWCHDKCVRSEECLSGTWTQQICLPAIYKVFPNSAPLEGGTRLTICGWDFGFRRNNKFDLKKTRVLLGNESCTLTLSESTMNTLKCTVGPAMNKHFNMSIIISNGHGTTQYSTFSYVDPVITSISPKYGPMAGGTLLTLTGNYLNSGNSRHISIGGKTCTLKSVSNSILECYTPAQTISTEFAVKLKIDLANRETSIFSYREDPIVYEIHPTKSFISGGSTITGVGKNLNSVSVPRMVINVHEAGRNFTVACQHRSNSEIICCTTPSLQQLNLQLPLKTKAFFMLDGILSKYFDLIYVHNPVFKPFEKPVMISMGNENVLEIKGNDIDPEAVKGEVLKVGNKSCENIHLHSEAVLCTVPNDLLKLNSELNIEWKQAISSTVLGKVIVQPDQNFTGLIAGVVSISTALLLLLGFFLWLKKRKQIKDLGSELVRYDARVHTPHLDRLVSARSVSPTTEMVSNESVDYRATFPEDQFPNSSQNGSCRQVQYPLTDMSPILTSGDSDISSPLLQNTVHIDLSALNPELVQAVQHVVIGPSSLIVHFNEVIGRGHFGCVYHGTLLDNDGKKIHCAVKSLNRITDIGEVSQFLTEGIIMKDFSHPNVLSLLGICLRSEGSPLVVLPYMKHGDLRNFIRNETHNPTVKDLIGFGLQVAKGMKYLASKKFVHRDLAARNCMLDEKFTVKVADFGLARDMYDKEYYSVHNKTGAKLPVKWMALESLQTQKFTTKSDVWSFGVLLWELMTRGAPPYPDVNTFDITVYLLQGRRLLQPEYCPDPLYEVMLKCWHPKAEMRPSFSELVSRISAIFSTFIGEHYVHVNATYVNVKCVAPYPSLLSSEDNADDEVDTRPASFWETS

[21] = molecular target: Serine/threonine-protein kinase mTOR (Homo sapiens, UniProt P42345); experiment: Inhibition of mTOR (unknown origin)
[22] = molecular target: Serine/threonine-protein kinase PAK 1 (Homo sapiens, UniProt Q13153); experiment: Inhibition of PAK1 (unknown origin)
[23] = molecular target: Cyclin-Y/Cyclin-dependent kinase 16 (Homo sapiens, UniProt Q00536); experiment: Inhibition of PCTAIRE1/cyclinY (unknown origin); type: protein-complex assay
Cyclin-Y/Cyclin-dependent kinase 16, sequence (Q00536 whole entry): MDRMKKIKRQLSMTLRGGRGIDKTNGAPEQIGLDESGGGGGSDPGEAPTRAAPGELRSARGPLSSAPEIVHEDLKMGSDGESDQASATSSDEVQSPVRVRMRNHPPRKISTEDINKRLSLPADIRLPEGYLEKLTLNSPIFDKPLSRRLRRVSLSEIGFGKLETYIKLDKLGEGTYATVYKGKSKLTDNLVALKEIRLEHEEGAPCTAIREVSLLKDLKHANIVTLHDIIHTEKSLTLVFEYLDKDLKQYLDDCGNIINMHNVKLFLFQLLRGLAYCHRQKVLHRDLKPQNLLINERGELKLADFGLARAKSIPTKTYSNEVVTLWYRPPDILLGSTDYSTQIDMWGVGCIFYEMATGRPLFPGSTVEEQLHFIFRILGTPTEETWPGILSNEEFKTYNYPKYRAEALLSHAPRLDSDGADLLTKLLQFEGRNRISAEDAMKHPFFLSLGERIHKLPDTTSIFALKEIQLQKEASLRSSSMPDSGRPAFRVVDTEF
Cyclin-Y/Cyclin-dependent kinase 16, sequence (Q8ND76 whole entry, further chain): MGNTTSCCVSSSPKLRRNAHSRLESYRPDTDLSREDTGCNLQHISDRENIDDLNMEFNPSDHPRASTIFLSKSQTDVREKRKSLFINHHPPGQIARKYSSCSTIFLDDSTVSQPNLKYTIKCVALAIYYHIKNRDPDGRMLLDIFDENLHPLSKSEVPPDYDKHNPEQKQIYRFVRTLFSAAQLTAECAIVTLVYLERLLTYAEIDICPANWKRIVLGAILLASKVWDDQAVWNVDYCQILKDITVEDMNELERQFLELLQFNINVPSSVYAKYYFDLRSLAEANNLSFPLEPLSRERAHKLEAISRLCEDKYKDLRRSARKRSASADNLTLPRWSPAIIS

[24] = molecular target: Serine/threonine-protein kinase pim-1 (Homo sapiens, UniProt P11309); experiment: Inhibition of PIM1 (unknown origin)
SRSF protein kinase 2 = SRSF protein kinase 2 (Homo sapiens, UniProt P78362); experiment: Inhibition of SRPK2 (unknown origin)
SRSF protein kinase 2, sequence (P78362 whole entry): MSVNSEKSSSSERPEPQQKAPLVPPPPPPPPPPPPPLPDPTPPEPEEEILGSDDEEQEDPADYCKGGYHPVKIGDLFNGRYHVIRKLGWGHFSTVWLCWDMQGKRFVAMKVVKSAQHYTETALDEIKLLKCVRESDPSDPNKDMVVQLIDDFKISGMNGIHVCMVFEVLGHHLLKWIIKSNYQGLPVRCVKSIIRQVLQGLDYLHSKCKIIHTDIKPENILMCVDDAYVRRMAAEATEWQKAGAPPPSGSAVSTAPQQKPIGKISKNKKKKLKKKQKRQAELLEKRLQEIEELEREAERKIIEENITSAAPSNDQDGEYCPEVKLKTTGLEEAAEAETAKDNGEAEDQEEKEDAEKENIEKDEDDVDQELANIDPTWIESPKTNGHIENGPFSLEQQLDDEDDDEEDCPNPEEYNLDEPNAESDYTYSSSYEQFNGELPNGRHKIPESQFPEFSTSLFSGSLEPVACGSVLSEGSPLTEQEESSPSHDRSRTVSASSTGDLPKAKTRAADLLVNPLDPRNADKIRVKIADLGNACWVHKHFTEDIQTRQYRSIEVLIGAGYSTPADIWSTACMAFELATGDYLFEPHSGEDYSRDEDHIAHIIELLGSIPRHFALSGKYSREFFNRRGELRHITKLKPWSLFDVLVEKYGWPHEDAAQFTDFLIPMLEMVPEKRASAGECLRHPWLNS

[25] = molecular target: Serine/threonine-protein kinase TAO2 (Homo sapiens, UniProt Q9UL54); experiment: Inhibition of TAOK2 (unknown origin)
[26] = Stability in human liver microsomes at 1 uM in absence of NADPH cofactor; type: ADME, microsome

Structure (SMILES): CC(=O)n1nc(C)c(-c2ccc(Cl)c(Cl)c2)c1N
- IC50 [1]: > 100 µM
- IC50 [2]: 8.4 µM
- inhibition (MDA-MB-231): -0.77%
- viability at 6 h, 100 µM [3]: ≥ 80%
- viability at 6 h, 100 µM [4]: ≥ 80%
- IC50 [5]: > 100 µM
- IC50 [6]: > 100 µM
- IC50 [7]: > 100 µM
- IC50 [8]: > 100 µM
- IC50 [9]: > 100 µM
- IC50 [10]: > 100 µM
- IC50 [11]: > 100 µM
- IC50 [12]: > 100 µM
- IC50 (Ephrin type-A receptor 6): > 100 µM
- IC50 [13]: > 100 µM
- IC50 [14]: > 100 µM
- IC50 (Insulin receptor): > 100 µM
- IC50 [15]: > 100 µM
- IC50 [16]: > 100 µM
- IC50 [17]: > 100 µM
- IC50 [18]: > 100 µM
- IC50 [19]: > 100 µM
- IC50 [20]: > 100 µM
- IC50 [21]: > 100 µM
- IC50 [22]: > 100 µM
- IC50 [23]: > 100 µM
- IC50 [24]: > 100 µM
- IC50 (SRSF protein kinase 2): > 100 µM
- IC50 [25]: > 100 µM
- Stability [26]: Unstable
